Entries after “also recorded” stand apart in the source; their conditions may differ. Numbered stars: 1 amine (or outer) side, 2 acyl side, 3 side chain; on linkers, the order of the positions; unused ones are H or OH. Suc = O=C(CCC(=O)[*:2])[*:1]
Key:
HIV-1 RRE IIB RNA = assay: Dissociation constants by electrophoretic mobility shift assay; format: binding; details: EMSA, average of at least three experiments
[1] = test system: U87 CXCR4 human glioblastoma cell line stably transfected with CD4 and CXCR4; assay: MTT toxicity assay; format: cell-based; details: for toxicity (MTT assay): U87 CXCR4 cells, concentrations up to 100 μM; for cell viability (MTT assay in parallel with second p24 screening): at 40 μM
How it was run: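 MTT viability read in U87 human glioblastoma cells stably transfected with CD4 and CXCR4, with cells receiving no compound as the control. It was run as a toxicity screen of test peptides and again in parallel with the second p24 ELISA screen of HIV replication.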

[2] = test system: HIV-1 capsid protein p24 production; format: cell-based; details: p24 ELISA; for inhibition of p24 expression: 40 μM; for suppression of HIV replication / inhibition of p24 / inhibition of the production of p24: initial screen; for suppression of HIV replication / inhibition of p24: 100 μM; for inhibition of the production of p24: 10 μM
wild-type RRE IIB RNA = details: EMSA; cited from earlier work

| Substance | Kd (HIV-1 RRE IIB RNA) | suppression of HIV replication / inhibition of p24 [2] | also measured |
| --- | --- | --- | --- |
| (KACRKK)2*KLKBBAY [Peptide A6] | 60 ± 10 nM | greatly suppressed HIV replication; also recorded: complete or virtually complete inhibition of p24 | toxicity (MTT assay) [1]: slight toxicity; also recorded: nearly non-toxic; cell viability (MTT assay in parallel with second p24 screening) [1]: confirmed cell viability; inhibition of p24 expression [2]: approximately 90% |
| (KKACRK)2*KLKBBAY [Peptide A7] | 70 ± 30 nM | greatly suppressed HIV replication; also recorded: complete or virtually complete inhibition of p24 | toxicity (MTT assay) [1]: cytotoxicity in a dose-dependent manner; also recorded: moderate toxicity; cell viability (MTT assay in parallel with second p24 screening) [1]: confirmed cell viability; inhibition of p24 expression [2]: approximately 90%; inhibition of the production of p24 [2]: 60% |
| (KKBBAK)2*LLKY [Peptide A8] | 660 ± 90 nM |  |  |
| (KKK)2*KACRLKY [Peptide A3] | 140 ± 50 nM | greatly suppressed HIV replication |  |
| (KKK)2*KLKACRY [Peptide A4] | 20 ± 4 nM | greatly suppressed HIV replication; also recorded: complete or virtually complete inhibition of p24 | toxicity (MTT assay) [1]: slight toxicity |
| (KKK)2*LKBBAKBBAY [Peptide A1] | 280 ± 80 nM | greatly suppressed HIV replication; also recorded: complete or virtually complete inhibition of p24 |  |
| (KKK)2*LKBBALY [Peptide A2] | 130 ± 30 nM |  |  |
| (KKKBBA)2*KLKBBAY [Peptide A9] | 120 ± 40 nM |  |  |
| (KKL)2*KKBBAKBBAY [Peptide A14] | 170 ± 50 nM |  |  |
| (KKL)2*LKKBBAY [Peptide A12] | 330 ± 100 nM |  |  |
| (KLK)2*KKKBBAY [Peptide A11] | 1430 ± 870 nM |  | inhibition of the production of p24 [2]: 40% |
| (KLK)2*LKKBBAY [Peptide A10] | 300 ± 40 nM |  |  |
| (LLK)2*KKBBAKY [Peptide A13] | 210 ± 30 nM |  |  |
| Suc-TRQARRNRRRRWRERQRAAAAR-NH2 [Rev17] |  |  | Kd (wild-type RRE IIB RNA): 100 nM |

From publication PMC4957400 (MedChemComm, 2016)
